# Measurements from PMC8489566 (ACS nano, 2020).
# Experiments:
# [1] = system: human THP-1 macrophages; type: cell-based
# [2] = system: mouse-derived J774A.1 macrophages; type: cell-based
# Procedure, shortened: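 J774A.1 macrophages plated 24 h in RPMI with 10% FBS, then treated with test compound (20 nM, 1 μM or 50 μM) for 1 h at 37 °C and washed; positive control was 5 μg/mL rat anti-mouse SIRPα. Human RBCs were EDTA-washed, opsonized with 20 μg/mL rabbit anti-RBC IgG (1 h, RT), and PKH26-labelled. They were added at 10:1 for 1 h at 37 °C, then fixed and Hoechst-stained for fluorescence imaging.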
# [3] = system: SIRPα; assay: CD47-Fc inhibition assay; type: binding, human; settings: THP-1 macrophages, 1 μM or 50 μM peptide 1 h, Fc-receptor blockade, 2 μg/mL CD47-Fc, anti-Fc fluorescence, n = 2 sets of triplicates
substance,measurement,setting,value
"nS-wt: CD47's eight amino acid binding loop, wild-type nano-Self peptide, C-terminal amide",phagocytosis levels at maximum peptide concentration,"[1]; 50 μM peptide, opsonized RBCs",well above those for nS-X and nS-XX controls
same,"macrophages that internalize opsonized RBCs, peptide combined with anti-RBC","[1]; maximum peptide concentration (50 μM), anti-RBC ~133 nM, n = 3",~ 30%
same,phagocytosis compared with anti-CD47,"[1]; saturating peptide, opsonized RBCs",gives the same result as anti-CD47
same,phagocytosis by mouse macrophages,"[2]; J774A.1 macrophages, opsonized RBCs, high concentrations (50 μM)",matches anti-CD47 blockade effects
same,effective activity in the mouse macrophage assay relative to the human assay,[2]; weaker in mouse than in human macrophages,~ 100 fold
same,level of inhibition of CD47-Fc binding to macrophages,[3],inhibited
